What was measured:
[1] = Cell cycle arrest in KB/HeLa cells assessed as accumulation at G1 phase at 316 nM after 24 hrs by flow cytometric analysis; format: functional, cell-based; settings: Homo sapiens
Method in brief: (§1)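 Subconfluent KB/HeLa cells exposed to a range of compound concentrations for 24 h. Cell cycle phase distribution determined by flow cytometry. Experiments run at least in duplicate (n = 2).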

[2] = Cell cycle arrest in KB/HeLa cells assessed as accumulation at G2M phase at 0.3 nM after 24 hrs by flow cytometric analysis; format: functional, cell-based; settings: Homo sapiens; method in brief: as §1
[3] = Cell cycle arrest in KB/HeLa cells assessed as accumulation at G1 phase at 10 nM after 24 hrs by flow cytometric analysis; format: functional, cell-based; settings: Homo sapiens; method in brief: as §1
[4] = Cell cycle arrest in KB/HeLa cells assessed as accumulation at G1 phase at 0.1 nM after 24 hrs by flow cytometric analysis; format: functional, cell-based; settings: Homo sapiens; method in brief: as §1
[5] = Cell cycle arrest in KB/HeLa cells assessed as accumulation at G2M phase at 31.6 nM after 24 hrs by flow cytometric analysis; format: functional, cell-based; settings: Homo sapiens; method in brief: as §1
[6] = Cell cycle arrest in KB/HeLa cells assessed as accumulation at S phase at 3.16 nM after 24 hrs by flow cytometric analysis; format: functional, cell-based; settings: Homo sapiens; method in brief: as §1
[7] = Cell cycle arrest in KB/HeLa cells assessed as accumulation at G2M phase at 10 nM after 24 hrs by flow cytometric analysis; format: functional, cell-based; settings: Homo sapiens; method in brief: as §1
[8] = Cell cycle arrest in KB/HeLa cells assessed as accumulation at G2M phase at 0.1 nM after 24 hrs by flow cytometric analysis; format: functional, cell-based; settings: Homo sapiens; method in brief: as §1
[9] = Cell cycle arrest in KB/HeLa cells assessed as accumulation at G1 phase at 0.3 nM after 24 hrs by flow cytometric analysis; format: functional, cell-based; settings: Homo sapiens; method in brief: as §1
[10] = Cell cycle arrest in KB/HeLa cells assessed as accumulation at S phase at 100 nM after 24 hrs by flow cytometric analysis; format: functional, cell-based; settings: Homo sapiens; method in brief: as §1
[11] = Cell cycle arrest in KB/HeLa cells assessed as accumulation at G1 phase at 3.16 nM after 24 hrs by flow cytometric analysis; format: functional, cell-based; settings: Homo sapiens; method in brief: as §1
[12] = Cell cycle arrest in KB/HeLa cells assessed as accumulation at S phase at 0.1 nM after 24 hrs by flow cytometric analysis; format: functional, cell-based; settings: Homo sapiens; method in brief: as §1
[13] = Cell cycle arrest in KB/HeLa cells assessed as accumulation at G2M phase at 316 nM after 24 hrs by flow cytometric analysis; format: functional, cell-based; settings: Homo sapiens; method in brief: as §1
[14] = Cell cycle arrest in KB/HeLa cells assessed as accumulation at G1 phase at 1 nM after 24 hrs by flow cytometric analysis; format: functional, cell-based; settings: Homo sapiens; method in brief: as §1
[15] = Cell cycle arrest in KB/HeLa cells assessed as accumulation at G2M phase at 100 nM after 24 hrs by flow cytometric analysis; format: functional, cell-based; settings: Homo sapiens; method in brief: as §1
[16] = Cell cycle arrest in KB/HeLa cells assessed as accumulation at G2M phase at 3.16 nM after 24 hrs by flow cytometric analysis; format: functional, cell-based; settings: Homo sapiens
[17] = Cell cycle arrest in KB/HeLa cells assessed as accumulation at G2M phase at 1 nM after 24 hrs by flow cytometric analysis; format: functional, cell-based; settings: Homo sapiens; method in brief: as §1
[18] = Cell cycle arrest in KB/HeLa cells assessed as accumulation at S phase at 31.6 nM after 24 hrs by flow cytometric analysis; format: functional, cell-based; settings: Homo sapiens; method in brief: as §1
[19] = Cell cycle arrest in KB/HeLa cells assessed as accumulation at S phase at 0.3 nM after 24 hrs by flow cytometric analysis; format: functional, cell-based; settings: Homo sapiens; method in brief: as §1
[20] = Cell cycle arrest in KB/HeLa cells assessed as accumulation at S phase at 10 nM after 24 hrs by flow cytometric analysis; format: functional, cell-based; settings: Homo sapiens; method in brief: as §1
[21] = Cell cycle arrest in KB/HeLa cells assessed as accumulation at G1 phase at 100 nM after 24 hrs by flow cytometric analysis; format: functional, cell-based; settings: Homo sapiens; method in brief: as §1
[22] = Cell cycle arrest in KB/HeLa cells assessed as accumulation at G2/M phase after 24 hrs by flow cytometric analysis; format: functional, cell-based; settings: Homo sapiens; method in brief: as §1
[23] = Cell cycle arrest in KB/HeLa cells assessed as accumulation at G1 phase at 31.6 nM after 24 hrs by flow cytometric analysis; format: functional, cell-based; settings: Homo sapiens; method in brief: as §1
[24] = Cell cycle arrest in KB/HeLa cells assessed as accumulation at S phase at 316 nM after 24 hrs by flow cytometric analysis; format: functional, cell-based; settings: Homo sapiens; method in brief: as §1
[25] = Cell cycle arrest in KB/HeLa cells assessed as accumulation at S phase at 1 nM after 24 hrs by flow cytometric analysis; format: functional, cell-based; settings: Homo sapiens; method in brief: as §1
Tubulin = Tubulin (Sus scrofa, UniProt P02554+P02550); experiment: Inhibition of porcine brain tubulin polymerization
K562 = experiment: Antiproliferative activity against human K562 cells after 48 hrs; format: functional, cell-based; settings: K562, 48 h
Method in brief: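 Growth of K562 cells measured by counting cells with a hemocytometer after 48 h (2 days) of drug treatment. IC50 is the mean of at least three independent determinations.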

RKO = experiment: Cytotoxicity against human RKO cells with ectopic-inducible expression of p27kip1 after 48 hrs by XTT assay; format: functional, cell-based
Method in brief: (§2)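 XTT proliferation assay with 48 h incubation with test compound. Each experiment run at least in duplicate (n = 2). IC50 calculated by nonlinear regression of dose-response curves.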

[26] = Cytotoxicity against human KB/HeLa cells after 48 hrs by XTT assay; format: functional, cell-based; method in brief: as §2
[27] = Antiproliferative activity against rat multidrug-resistant L12 cells after 48 hrs by XTT assay; format: functional, cell-based; settings: L1.2, 48 h; method in brief: as §2
P388 = experiment: Antiproliferative activity against mouse adriamycin-resistant P388 cells after 48 hrs by XTT assay; format: functional, cell-based; settings: P388, 48 h; method in brief: as §2
L1210 = experiment: Antiproliferative activity against mouse vincristine-resistant L1210 cells after 48 hrs by XTT assay; format: functional, cell-based; settings: L1210, 48 h; method in brief: as §2

Row | EC50 [22] | IC50 (Tubulin) | IC50 (K562) | SMILES | Activity [1] | Activity [3] | Activity [5] | Activity [6] | Activity [7] | Activity [10] | Activity [11] | Activity [13] | Activity [14] | Activity [15] | Activity [16] | Activity [17] | Activity [18] | Activity [20] | Activity [21] | Activity [23] | Activity [24] | further results
1 |  | > 10000 nM | 1700 nM | COc1ccc(S(=O)(=O)Oc2c3cccc(Cl)c3cc3c(Cl)cccc23)cc1 |  |  |  |  |  |  |  |  |  |  |  |  |  |  |  |  |  | 
2 |  | 290 nM | 50 nM | CNc1ccc(S(=O)(=O)Oc2c3ccccc3cc3sccc23)cc1 |  |  |  |  |  |  |  |  |  |  |  |  |  |  |  |  |  | 

The next lines start with the molecule.

Row | SMILES | EC50 [22] | IC50 (Tubulin) | IC50 (K562) | Activity [1] | Activity [3] | Activity [5] | Activity [6] | Activity [7] | Activity [10] | Activity [11] | Activity [13] | Activity [14] | Activity [15] | Activity [16] | Activity [17] | Activity [18] | Activity [20] | Activity [21] | Activity [23] | Activity [24] | further results
3 | CC[C@]1(O)C[C@H]2CN(CCc3c([nH]c4ccccc34)[C@@](C(=O)OC)(c3cc4c(cc3OC)N(C=O)[C@H]3[C@@](O)(C(=O)OC)[C@H](OC(C)=O)[C@]5(CC)C=CCN6CC[C@]43[C@@H]65)C2)C1 [VINCRISTINE] | 2.4 nM |  |  | 0.2% | 0.5% | 92.6% | 26% | 86.7% | 4.8% | 6.5% | 93.8% | 53.7% | 95.1% | 65.8% | 17.2% | 7.2% | 13.1% | 0.2% | 1% | 5.9% | Activity [2]: 11.7%; Activity [4]: 61.2%; Activity [8]: 11.1%; Activity [9]: 64.5%; Activity [12]: 27.7%; Activity [19]: 24%; Activity [25]: 28.3%
4 | CC(=O)O[C@H]1C(=O)[C@@]2(C)[C@H]([C@H](OC(=O)c3ccccc3)[C@]3(O)C[C@H](OC(=O)[C@H](O)[C@@H](NC(=O)c4ccccc4)c4ccccc4)C(C)=C1C3(C)C)[C@]1(OC(C)=O)CO[C@@H]1C[C@@H]2O [PACLITAXEL] | 49 nM |  |  | 0.3% | 64.8% | 19% | 27% | 8.5% | 11% | 63.6% | 90.8% | 63.2% | 87.8% | 9.4% | 10.1% | 49.9% | 26.6% | 1.2% | 31.1% | 8.9% | IC50 (RKO): > 3000 nM; IC50 [26]: 10 nM; IC50 [27]: 400 nM; IC50 (P388): > 5000 nM; IC50 (L1210): > 5000 nM; Activity [25]: 26.7%
5 | COc1ccc(S(=O)(=O)Oc2c3c(nc4ccccc24)CCCC3)cc1 |  | > 10000 nM | 830 nM |  |  |  |  |  |  |  |  |  |  |  |  |  |  |  |  |  | 
6 | O=S(=O)(Oc1c2ccccc2cc2sccc12)c1ccccc1 |  | > 14000 nM | 800 nM |  |  |  |  |  |  |  |  |  |  |  |  |  |  |  |  |  | 

Reference: ChEMBL document CHEMBL1138290 (J Med Chem, 2007)
